Results published in ChEMBL document CHEMBL6087468, “TKK130 is a 3-Hydroxy-Propanamidine (HPA) with Potent Antimalarial In Vivo Activity and a High Barrier to Resistance” (J Med Chem, 2025).

How the values were obtained:
[1] = Unbound drug concentration in plasma (unknown origin) at 25 ng/ml measured after 24 hrs by dilution method; format: ADME, cell-free
How it was run: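 Equilibrium dialysis with donor plasma diluted 1:10 or 1:20 in 0.9% saline, spiked at 25 ng/mL, against 0.9% saline acceptor for 24 h at 37 °C. Concentrations by LC–MS/MS against diluted-plasma calibration curves; unbound fraction (acceptor/donor) back-calculated to undiluted plasma; triplicate; itraconazole reference.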

Plasmodium falciparum [2] = assay: Antimalarial activity against Plasmodium falciparum K1 infected in human erythrocytes assessed as inhibition of parasite growth measured after 48 hrs incubation by [3H]hypoxanthine incorporation assay; format: functional, organism-based; details: K1, Erythrocyte
[3] = Chemical stability of the compound in aqueous buffer at pH 7.4; format: physicochemical
How it was run: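 Stability tested in aqueous phosphate buffer, pH 7.4, at room temperature over 24 h, n = 3.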

[4] = Cytotoxicity against human HEK293 cells assessed as cell viability measured after 24 hrs by neutral red assay; format: toxicity, cell-based
Plasmodium falciparum [5] = assay: Antimalarial activity against Plasmodium falciparum Dd2 MMV183 harboring PfACoAS-mutant infected in human erythrocytes assessed as inhibition of parasite growth measured after 72 hrs incubation by [3H]hypoxanthine incorporation assay; format: functional, organism-based; details: Dd2 MMV183, Erythrocyte
How it was run: (§1)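 Dd2 parent line, and mutants made from it by gene editing or drug selection. Growth inhibition measured by the 72 h [3H]hypoxanthine incorporation assay at Swiss TPH. Values are means of 2 independent biological replicates.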

Plasmodium berghei [6] = assay: In vivo antiplasmodial activity against Plasmodium berghei infected mouse model assessed as mean survival time at 10 mg/kg, po treated 4 times measured at 96 hrs post infection by fluorescence-activated cell sorting (FACS) analysis (reference value: 4 days); format: functional
Plasmodium falciparum [7] = assay: Ex vivo antimalarial activity against Plasmodium falciparum clinical isolates; format: functional, organism-based
[8] = Plasma stability at 37 °C measured as remaining drug at 2 hrs sampled in triplicate (concentration 25 ng/mL 2 (TKK130)); format: ADME, cell-free; details: human, at 25 ng/mL, read-out: Stability
How it was run: (§2)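 Fresh EDTA human plasma warmed to 37 °C, spiked to 25 ng/mL (0.5% methanol final), split into three fractions, shaken at 37 °C. Samples at 0, 2, 4, 6, 24, 48 h precipitated with ice-cold acetonitrile containing internal standard; LC–MS/MS. Recovery = analyte/IS area ratio relative to 0 h; triplicate.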

Plasmodium falciparum [9] = assay: Induction of resistance development in Plasmodium falciparum Dd2 Pol delta at 2 x 10^9 initial inoculum per flask at 9 nM measured 60 days of recovery time by single-step selection assay; format: functional, organism-based; details: time 60.0 day
Plasmodium falciparum [10] = assay: Antimalarial activity against Plasmodium falciparum Dd2 SJ557733 harboring Pfatp4-mutant infected in human erythrocytes assessed as inhibition of parasite growth measured after 72 hrs incubation by [3H]hypoxanthine incorporation assay; format: functional, organism-based; details: Dd2 SJ557733, Erythrocyte; how it was run: as §1
[11] = Plasma stability at 37 °C measured as remaining drug at 6 hrs sampled in triplicate (concentration 25 ng/mL 2 (TKK130)); format: ADME, cell-free; details: human, at 25 ng/mL, read-out: Stability; how it was run: as §2
[12] = Cytotoxicity against human HeLa cells assessed as cell viability measured after 24 hrs by neutral red assay; format: toxicity, cell-based
Plasmodium falciparum [13] = assay: Antimalarial activity against multidrug-resistant Plasmodium falciparum TM90C2b harboring pfcrt, pfmdr1, pfdhfr, pfdhps and pfcytb-Q0 mutated loci assessed as inhibition of parasite growth incubated for 48 hrs by [3H]hypoxanthine incorporation assay; format: functional, organism-based
[14] = Plasma stability at 37 °C measured as remaining drug at 4 hrs sampled in triplicate (concentration 25 ng/mL 2 (TKK130)); format: ADME, cell-free; details: human, at 25 ng/mL, read-out: Stability; how it was run: as §2
Plasmodium falciparum [15] = assay: Antimalarial activity against Plasmodium falciparum Dd2 DDD107498 harboring PfeEF2 mutant infected in human erythrocytes assessed as inhibition of parasite growth measured after 72 hrs incubation by [3H]hypoxanthine incorporation assay; format: functional, organism-based; details: Dd2 DDD107498, Erythrocyte; how it was run: as §1
Plasmodium berghei [16] = assay: In vivo antiplasmodial activity against Plasmodium berghei infected mouse model assessed as mean survival time at 3 mg/kg, po treated 4 times measured at 96 hrs post infection by fluorescence-activated cell sorting (FACS) analysis (reference value: 4 days); format: functional
[17] = Metabolic stability in human liver microsomes assessed as intrinsic clearance at 50 ug/ml measured up to 60 mins; format: ADME, Microsome; details: microsomes, 1 h, dose 50 µg/ml
How it was run: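 Pooled human liver microsomes (150 donors) in 0.1 M potassium phosphate buffer pH 7.4, cosolvent method, analyte at 1 μM final; reactions stopped with ice-cold acetonitrile at 0, 15, 30, 45, 60 min; LC–MS/MS. Clint from ke (negative slope of ln peak-area ratio vs time) via t1/2 = ln2/ke; triplicate; no-cofactor negative control and blank run.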

[18] = Tmax in mouse infected with Plasmodium berghei at 10 mg/kg, po; format: ADME, organism-based; details: in vivo
How it was run: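 Infected mice (n = 2 per dose) given a single oral dose of 3, 10 or 30 mg/kg; blood sampled as dried blood spots at 1, 4 and 24 h post-dose, diluted before LC–MS analysis against whole-blood dried-spot calibration (1.56–800 ng/mL) with QCs; tmax from concentration–time profiles.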

[19] = Plasma protein binding in plasma (unknown origin) at 25 ng/ml measured after 24 hrs by standard equilibrium dialysis assay; format: ADME, cell-free; details: read-out: PPB (converted)
How it was run: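 Standard equilibrium dialysis (6 kDa regenerated cellulose membrane): donor plasma spiked at 25 ng/mL, acceptor 0.9% saline, 24 h at 37 °C. Acetonitrile precipitation of plasma, methanol added to acceptor; LC–MS/MS with calibration curves in each medium; fraction bound corrected for volume shift; triplicate; itraconazole reference.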

[20] = Cytotoxicity against human HepG2 cells assessed as cell viability measured after 24 hrs by neutral red assay; format: toxicity, cell-based
Plasmodium falciparum [21] = assay: Antimalarial activity against […] wild type Plasmodium falciparum NF54 assessed as inhibition of parasite growth incubated for 48 hrs by [3H]hypoxanthine incorporation assay; format: functional, organism-based
[22] = Cmax in mouse infected with Plasmodium berghei at 30 mg/kg, po; format: ADME, organism-based; details: in vivo
How it was run: (§3)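 Single oral dose to P. berghei-infected mice, 2 mice per dose group. Blood sampled at 1, 4 and 24 h post-dose as dried blood spots, plus a blank "0 h" reading. Spots diluted 1:5 (3, 10 mg/kg) or 1:10 (30 mg/kg), then quantified by LC–MS/MS against a whole-blood calibration of 1.56–800 ng/mL with QCs at three levels.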

[23] = AUC (0 to t) in mouse infected with Plasmodium berghei at 30 mg/kg, po; format: ADME, organism-based; details: in vivo; how it was run: as §3
Plasmodium knowlesi = assay: Antiplasmodial activity against Plasmodium Knowlesi inhibition of parasite growth measured after 48 hrs incubation by Sybr-green assay; format: functional, organism-based
Plasmodium falciparum [24] = assay: Antimalarial activity against Plasmodium falciparum Dd2 GNF156 harboring Pfcarl-mutant infected in human erythrocytes assessed as inhibition of parasite growth measured after 72 hrs incubation by [3H]hypoxanthine incorporation assay; format: functional, organism-based; details: Dd2 GNF156, Erythrocyte; how it was run: as §1
Plasmodium falciparum [25] = assay: Antimalarial activity against wild type Plasmodium falciparum Dd2 infected in human erythrocytes assessed as inhibition of parasite growth measured after 72 hrs incubation by [3H]hypoxanthine incorporation assay; format: functional, organism-based; details: Dd2, Erythrocyte; how it was run: as §1
[26] = AUC (0 to t) in mouse infected with Plasmodium berghei at 10 mg/kg, po; format: ADME, organism-based; details: in vivo; how it was run: as §3
Plasmodium falciparum [27] = assay: Antimalarial activity against Plasmodium falciparum Dd2 ELQ300 harboring PfcytB-mutant infected in human erythrocytes assessed as inhibition of parasite growth measured after 72 hrs incubation by [3H]hypoxanthine incorporation assay; format: functional, organism-based; details: Dd2 ELQ300, Erythrocyte; how it was run: as §1

## Cl.N=C(CC(O)c1cc2c(F)cc(F)cc2c2cc(C(F)(F)F)ccc12)Nc1ccc(F)cc1 (stereo not drawn)
[1]
  Cp(f): 0.4%
Plasmodium falciparum [2]
  IC50: 3 nM
[3]
  Stability: > 90%
[4]
  IC50 at 24 h: 47800 nM
Plasmodium falciparum [5]
  IC50: 13 nM
Plasmodium berghei [6]
  MSD: 28 days
Plasmodium falciparum [7]
  IC50: 7.5 nM
[8]
  remaining at 2 h, 25 ng/mL: 90.2%
Plasmodium falciparum [9]
  Activity: Active; No Subsequent Parasite Growth Observed
Plasmodium falciparum [10]
  IC50: 11 nM
[11]
  remaining at 6 h, 25 ng/mL: 91.9%
[12]
  IC50 at 24 h: 89300 nM
Plasmodium falciparum [13]
  IC50: 126 nM
[14]
  remaining at 4 h, 25 ng/mL: 89.1%
Plasmodium falciparum [15]
  IC50: 16 nM
Plasmodium berghei [16]
  MSD: 20 days
[17]
  CLint: 1.8 µL/min/mg
[18]
  Tmax: 4 h
[19]
  fraction unbound at 24 h, 25 ng/ml: < 0.002
[20]
  IC50 at 24 h: 20000 nM
Plasmodium falciparum [21]
  IC50: 11 nM
[22]
  Cmax: 2030 ng/mL
[23]
  AUC(0-t): 40900 ng·h/mL
Plasmodium knowlesi
  IC50: 1 nM
Plasmodium falciparum [24]
  IC50: 7 nM
Plasmodium falciparum [25]
  IC50: 15 nM
[26]
  AUC(0-t): 11600 ng·h/mL
Plasmodium falciparum [27]
  IC50: 14 nM
